Screening results (PubChem BioAssay)
A selection: hits, their analogues and other compounds. The true share with any hit is near 1.4%.
PKA-R2B activ = activators of human PKA-R2B complex; P22694+P31323; PKA-R2B holoenzyme dissociation, Cy5-IP20 fluorescence polarization; R2B truncated from residue 108, S112A mutant; 0% DMSO only, 100% 113 µM cGMP; activation, % at 11.4 µM; hit rate 0.079% among 340,000;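 active means activation above a cutoff set at the mean over all compounds plus 3 SD, cut at about 18% in these data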;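 further: higher means more holoenzyme dissociation and a rise in polarization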
Target sequence (P31323 whole entry, looked up, other chains not shown, the tested form may be a part): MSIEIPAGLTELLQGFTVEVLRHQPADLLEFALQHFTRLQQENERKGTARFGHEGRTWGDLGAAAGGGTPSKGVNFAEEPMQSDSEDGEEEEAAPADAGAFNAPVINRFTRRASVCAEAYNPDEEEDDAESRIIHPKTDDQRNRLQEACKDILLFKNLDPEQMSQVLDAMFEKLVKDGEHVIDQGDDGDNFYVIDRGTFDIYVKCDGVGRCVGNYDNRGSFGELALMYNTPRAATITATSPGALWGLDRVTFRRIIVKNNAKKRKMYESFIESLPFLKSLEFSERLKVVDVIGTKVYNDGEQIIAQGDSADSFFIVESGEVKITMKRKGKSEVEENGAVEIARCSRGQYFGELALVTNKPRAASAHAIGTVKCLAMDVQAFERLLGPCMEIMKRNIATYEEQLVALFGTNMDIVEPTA
Vif inh = blocks HIV Vif function. HEK293T cells, Vif self-association by quenched fluorescence, imaging, 24 h. inhibition, % at 7.49 µM. hit rate 0.35% among 340,000. AID 602346; in the data active means inhibition above about 50%, passing the limit was not always enough
PKA-R1A act = activators of PKA-R1A complex | P00514+P68181 | PKA-R1A dissociation, Cy5-IP20 fluorescence polarization; scaled: DMSO 0%, 113 µM cGMP 100% | activation, % at 11.4 µM | hit rate 0.083% among 340,000 | AID 504707;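 active means percent activation above the mean of all tested compounds plus 3 SD, cut at about 19% in these data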;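 further: higher means more PKAc released from R1A so a rise in polarization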
SR-BI DiI-HDL act = activators of SR-BI mediated HDL lipid uptake. CHO ldlA[mSR-BI] cells, DiI-HDL uptake fluorescence, 3 h; 100 = double the neutral-control signal. activation, % at 12.5 µM. hit rate 0.096% among 320,000;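 active means mean replicate activation of at least 60% and every replicate at or above 60%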;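 further: 0% = median plate neutral-control signal and 100% = twice that signal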
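Test system: SR-BI-overexpressing, LDLR-lacking CHO cells. Measured by: DiI fluorescence, bottom read. Medium: Ham's F12 with 0.5% BSA, HEPES 25 mM, pH 7.4. Timing: 3 h uptake period with compound, 37 °C.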
SR-BI HDL uptake = blocks mouse SR-BI lipid uptake from DiI-HDL | ldlA[mSR-BI] CHO cells, DiI-HDL uptake fluorescence, 3 h | AID 488896 | hit rate 0.96% among 320,000 | Q61009 | inhibition, % at 12.5 µM;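 active means mean replicate inhibition of at least 70% and a set share of replicates each scoring 70 or more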;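 further: 0% = median of neutral control wells and 100% = median of positive control wells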
An asterisk follows results filed as active; nt = no result shown.

SMILES	PKA-R2B activ	Vif inh	PKA-R1A act	SR-BI DiI-HDL act	SR-BI HDL uptake
NC(=S)NN=C1CCCCC12CCCC2	3	0	-4	-75	75*
O=C1CC(SC(=Nc2ccccc2)Nc2ccccc2)C(=O)N1c1ccc(Cl)cc1 (centres undefined)	4	-1	-6	-71	71*
COc1cc(OC)cc(C(=O)Nc2nc(CC(=O)NCc3ccccc3OC)cs2)c1	-18	1	3	-70	70*
Cc1cccc(Nc2ccncc2S(N)(=O)=O)c1	nt	3	nt	nt	nt
O=C(Nc1nccs1)c1ccc(-c2ccc([N+](=O)[O-])cc2)o1	-7	80*	-4	-37	37
Cn1c(C(=O)O)cc2cc(Oc3ccccc3)ccc21	-6	-2	-16	28	-28
O=C(CNCc1ccccc1)Nc1ccc(Cl)cc1	-1	-8	-4	-12	12
COc1ccc(S(=O)(=O)Nc2cc3c(C(C)=O)c(C)oc3c3ccccc23)cc1	-9	102*	14	-18	18
CCOc1cc(/C=C/c2nc3ccccc3s2)ccc1OCC(=O)N1CCOCC1	-4	-9	-2	-78	78*
Cc1ccsc1CNC1CCCCC1	-2	-12	0	-4	4
COc1ccc(Nc2nnc(-c3ccc(C)cc3)c3ccccc23)cc1C(=O)N1CCCCC1	-1	11	-4	-81	81*
O=C(N/C=N/OCc1ccc(Cl)cc1Cl)NOCc1ncc(C(F)(F)F)cc1Cl	-7	-8	-13	-83	83*
O=[N+]([O-])c1cccc(/C=C2\CCC(/C=N/Nc3ccc4ccccc4n3)=C2N2CCOCC2)c1	18	2	-2	-88	88*
Cc1cc(C(=O)N/N=C\c2ccc(COc3ccc([N+](=O)[O-])cc3)o2)ccc1[N+](=O)[O-]	2	29	-11	-76	76*
CC(=O)/C(=C/N(C)C)C(=O)Nc1ccc(Cl)cc1Cl	1	-3	0	-9	9
CCc1cc2ccc(C)cc2nc1SCC(=O)NC1CCCC1	-3	13	5	nt	nt
CCc1cc(=O)oc2cc(C)cc(OC(C)C(=O)NCc3ccccn3)c12 (centres undefined)	4	-4	-15	7	-7
CCC1=C(c2ccc(C)cc2)S(=O)(=O)N=C1N1CCC(C(=O)NCCCN2CCCCC2)CC1	-13	3	6	16	-16
COc1ccc(-c2csc(NC(=O)CCn3cnc4ccccc4c3=O)n2)cc1OC	-8	15	9	-75	75*
O=C(NCc1ccc(Cl)cc1)c1cccc(NC2=NC3CS(=O)(=O)CC3S2)c1 (centres undefined)	-3	-13	-2	16	-16
COc1cc(OC)c(NC(=O)CCNC(=O)Cn2cnc3ccccc3c2=O)cc1Cl	0	nt	-5	-19	19
Cc1c(F)cccc1NS(=O)(=O)c1ccc(OCCNS(C)(=O)=O)cc1	-2	-26	-3	6	-6
COC(=O)Nc1nc(-c2ccccc2)c(C(=O)c2ccccc2)s1	-3	nt	-2	-91	91*
OCC1CCCCN1C(=S)Nc1cccc(Cl)c1 (centres undefined)	-2	4	5	11	-11
COc1ccccc1CNC(=O)c1ccc(Cl)c(NC2=NC3CS(=O)(=O)CC3S2)c1 (centres undefined)	-4	60*	4	-10	10
SMILES	PKA-R2B activ	Vif inh	PKA-R1A act	SR-BI DiI-HDL act	SR-BI HDL uptake
CC(=O)Nc1ccc(C(=O)OCc2ccc(Cl)cc2)cc1	2	5	0	-3	3
COc1ccc(C2CC(=O)Oc3cc(O)ccc32)cc1 (centres undefined)	4	5	1	-23	23
Cc1ccc(S(=O)(=O)N2C(=O)CCC2C(N)=O)cc1 (centres undefined)	-2	0	9	11	-11
CCOC(=O)c1[nH]c2ccc(F)cc2c1NC(=O)c1cc(OC)c(OC)c(OC)c1	1	-3	5	-71	71*
CCCN1C(=O)/C(=C/c2c(NCCCOCC)nc3c(C)cccn3c2=O)SC1=S	-9	1	-1	3	-3
Cc1ccccc1C1CC(=O)Oc2cc(O)ccc21 (centres undefined)	0	63*	2	9	-9
CCOc1ccc(S(=O)(=O)NCc2ccccn2)cc1NC(=O)c1ccccc1	-11	54*	-14	-18	18
COc1ccc(C(=O)NC2CC3CCCC(C2)N3Cc2ccccc2)cc1OC (centres undefined)	-4	52*	2	-17	17
CC(=O)N1c2c(cc(Br)cc2S(=O)(=O)N2CCOCC2)CC1C (centres undefined)	-4	63*	3	19	-19
CCCCCCC(=O)Nc1nc(C)c(-c2csc(Nc3ccccc3OC)n2)s1	-6	-4	-10	-80	80*
O=Nc1[nH]c(=O)c(/C=C(\O)c2ccccc2)nc1NO	0	106*	-4	-6	6
Cc1cccn2c(=O)c(/C=C3\SC(=S)NC3=O)c(NCCCN3CCOCC3)nc12	-6	83*	-6	nt	nt
COc1ccc(CN(C(=O)Cn2nnc(-c3ccc(C)o3)n2)C(C(=O)NCC2CCCO2)c2ccco2)cc1 (centres undefined)	-3	71*	3	-11	11
COc1ccc(NC(=O)C2Cc3c(-c4ccc(NC(C)=O)cc4)ccnc3O2)cn1 (centres undefined)	nt	18	nt	nt	nt
COCCSc1ccccc1C(=O)Nc1cc([N+](=O)[O-])ccc1OC	-4	27	12	-83	83*
CC1=Nc2cc(C(=O)O)ccc2Sc2c(C)ccc(C)c21	2	69*	-18	41	-41
O=C(COC(=O)c1ccc(Cl)c(S(=O)(=O)NCc2ccccc2)c1)NCC1CCCO1 (centres undefined)	1	15	-12	-28	28
C/C(=N\Nc1ccc(Cl)c(C(=O)O)c1)c1cccc2ccccc12	-6	65*	-7	nt	nt
COc1ccc(NS(=O)(=O)c2cccc(C(=O)NNC(=O)c3cc(C)oc3C)c2)cc1	-8	3	-4	-15	15
O=C(NNc1c2ccccc2nc2ccccc12)C12CC3CC(CC(C3)C1)C2	10	-2	5	-14	14
COc1ccc(-c2cc(C(F)(F)F)c3c(N)c(C(=O)NCCSC)sc3n2)cc1	1	5	6	-62	62
COc1ccc(-c2noc(-c3ccc4c(c3)OCO4)n2)cc1	-3	-4	1	22	-22
O=C(NCc1cccc(F)c1)c1cccc2c1C(=O)c1ccc(N3CCC(Cc4ccccc4)CC3)cc1S2(=O)=O	-5	121*	6	-27	27
